PGC1a Ac signal – raises PGC1a acetylation signal in U2OS cells; hit rate 0.21% among 350,000; activation, % at 15.6 µM; AID 651723; U2OS PGC1a acetylation AlphaScreen, overnight;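 active = every replicate reaching activation of at least 50%, whatever the mean replicate activation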;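 note: hits raise the AlphaScreen acetylation signal above neutral controls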
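System: flag-PGC1a/GCN5 U2OS cells / Input: 7000 cells/well / Compound: single test concentration per compound / Incubation: overnight compound treatment, 37 °C / Technique: AlphaScreen on lysates with anti-acetyl-lysine antibody, acceptor and donor beads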
Hits are given with their value; i = inactive. The list is a sample of the results.

SMILES | PGC1a Ac signal
Nc1nc(Nc2ccccc2)nc2ccccc12 | 52
CN1CCN2c3ncccc3Cc3ccccc3[C@@H]2C1 | i
CCN(CCCNC(=O)CN(C)S(=O)(=O)c1cccc2nsnc12)c1ccccc1 | 89
CC(C)C#Cc1cnc2c(c1)C(=O)N([C@@H](C)CO)C[C@@H](C)[C@@H](CN(C)C(=O)c1ccccn1)O2 | i
N#CC(C#N)=c1ccc2c(c1)NC1(CCCCC1)N=2 | 162.3
Cc1oc2c(c1C(=O)c1ccccc1)C(=O)C(=O)c1ccccc1-2 | i
Cc1cc(C2=NNC(=NCCc3ccccc3)SC2)c(C)n1-c1c(C)n(C)n(-c2ccccc2)c1=O | i
CCSc1ccccc1C(=O)NCCCn1ccnc1 | i
CC1CC1C(=O)OCC(=O)NCc1ccc(Cl)cc1 (centres undefined) | 55
CC(C)c1ccc(NC(=O)c2ccc3c(c2)CCN3S(C)(=O)=O)cc1 | i
Cc1ccc(NC(=O)c2c(C)nn(-c3ccccc3)c2Cl)c(C)c1 | i
O=C(CC(CC(=O)c1ccc(Br)cc1)c1cccnc1)c1ccc(Br)cc1 | i
O=C(c1ccco1)N1N=C(c2ccc(Cl)cc2)CC1(O)C(F)(F)F (centres undefined) | i
CS(=O)c1nc(-c2ccc(Br)cc2)cc(-c2ccccc2)c1C#N (centres undefined) | i
O=C(CCCCCN1C(=O)c2cccc3cccc(c23)C1=O)NCc1cccnc1 | 493.7
CCCSc1nnc(Sc2nnnn2-c2ccccc2)s1 | 84
Cn1nnnc1Sc1ncnc2scc(-c3cc4ccccc4o3)c12 | 106
O=C(CCNNC(=O)c1ccncc1)NCc1ccccc1 | i
COc1ccc(C)cc1NC(=O)C1CCCN(S(=O)(=O)c2cccs2)C1 (centres undefined) | i
CC(C)NC(=O)Nc1ccc2c(c1)C(=O)N([C@@H](C)CO)C[C@@H](C)[C@H](CN(C)Cc1ccc(C(=O)O)cc1)OCCCC[C@H](C)O2 | i
COc1cccc(Cn2c(NCc3cccnc3)nc3c2c(=O)n(C)c(=O)n3C)c1 | i
N#Cc1c(-c2cccc(Br)c2)cc(-c2ccco2)[nH]c1=O | i
CC1(C)CCC[C@]2(C)[C@H]3Cc4cc(O)ccc4O[C@]3(C)CC[C@@H]12 | 67
Cc1c(Cl)cccc1N=Cc1ccc([N+](=O)[O-])s1 | 102.1
O=C(NCc1ccc2c(c1)OCO2)C1CCN(S(=O)(=O)c2cccs2)CC1 | 83
SMILES | PGC1a Ac signal
CCN(CC)C(=O)[C@H]1CC(CC(=O)NCc2cccc(C(F)(F)F)c2)C(=O)N2CCc3c([nH]c4ccccc34)[C@]12C (some centres undefined) | i
CN1CCN(CCP(=O)(c2ccccc2)c2ccccc2)CC1 | i
CCOC(=O)c1oc2nc3c(cc2c1N)COC(C)(C)C3 | 63
O=C(Cc1ccccn1)NCC[C@@H]1CC[C@H](NC(=O)Nc2ccc(C(F)(F)F)cc2)[C@H](CO)O1 | i
COc1ccc(NC(=O)c2ccc3c(c2)OCO3)cc1Cl | i
COc1cc(/C=N/NC(=O)c2ccncc2)ccc1OC(C)=O | i
C[C@H]1CCCCO[C@H](CN(C)Cc2ccc3c(c2)OCO3)[C@@H](C)CN([C@@H](C)CO)C(=O)c2cc(NC(=O)Nc3ccc(C(F)(F)F)cc3)ccc2O1 | i
CCC(=O)Nc1ccc(C(=O)Cn2ncc(Cl)c(Cl)c2=O)cc1 | 265
Cc1ccc(S(=O)(=O)N(C)C[C@@H]2Oc3cc(C#Cc4ccncc4)ccc3S(=O)(=O)N([C@H](C)CO)C[C@H]2C)cc1 | i
COc1cc(NC(=O)NCc2ccco2)ccc1-c1ccc(NC(=O)NCc2ccco2)cc1OC | i
C[C@H]1CN([C@@H](C)CO)C(=O)CCCn2cc(nn2)CO[C@H]1CN(C)S(=O)(=O)c1ccc(Cl)cc1 | i
COc1ccc(CCCNC(=O)C2(C)Cc3c(-c4ccc5c(c4)OCO5)ccnc3O2)cc1 (centres undefined) | 53.8
CO[C@@H]1CN(C)C(=O)c2cc(NC(C)=O)ccc2OC[C@H](C)N(Cc2cc(F)ccc2F)C[C@H]1C | i
O=[N+]([O-])c1ccc(/C=N/n2c(CO)nc3ccccc32)s1 | 52.7
CCN(CC)C1CC(=O)N(c2ccc(Br)cc2)C1=O (centres undefined) | i
Cc1ccc(S(=O)(=O)/N=C2\C=C(Nc3ccc(O)cc3)C(=O)c3ccccc32)cc1 | i
CS(=O)(=O)c1ncc(Cl)c(C(=O)Nc2ccc(N3CCOCC3)cc2)n1 | 81
Cc1ccccc1NC(=O)Nc1ccccc1Br | i
CCOC(=O)c1cnn(-c2ccccc2)c1-n1cccc1C(=O)C(=O)Nc1ccc(F)cc1 | 78
C[C@H](NS(=O)(=O)c1ccc2c(c1)OCCCO2)C(=O)N1CCN(Cc2ccccc2)CC1 | i
Cc1cc(C(=O)NNC(=S)NCc2ccccc2)no1 | i
COc1ccccc1C(=O)Nc1nnc(CCc2ccccc2)s1 | 69.0
CCN(CC)CCNc1nc(-c2ccc(OC)cc2)c(-c2ccc(OC)cc2)s1 | i
CCc1ccc(S(=O)(=O)/N=C2\C=C(Nc3ccc(O)cc3)C(=O)c3ccccc32)cc1 | i
Cc1cc(Sc2nnc(N)s2)c2ccccc2n1 | 59.0
SMILES | PGC1a Ac signal
Cc1ccsc1C(=O)Nc1cc(Cl)ccc1-n1cncn1 | i
O=Nc1c(-c2c(O)[nH]c3cc(Br)ccc23)[nH]c2ccccc12 | 258
CN(Cc1cnc2nc(N)nc(N)c2n1)c1ccc(C(=O)N[C@@H](CCC(=O)O)C(=O)O)cc1 | i
COc1ccc(-c2csc(N(CCCN(C)C)C(=O)c3cccs3)n2)cc1 | i
O=[N+]([O-])c1ccc(N=Nc2c(Cl)cc(O)cc2Cl)cc1 | 53
COc1ccc(Cl)cc1NC(=O)NCC1CCN(C(=O)OC(C)(C)C)CC1 | i
CCOc1ccc(C(=O)N/N=C(\c2ccccc2)c2ccccn2)cc1 | i
COc1ccc(N2C(=O)CC2(/C=C/c2ccccc2OC)C(=O)NC2CCCC2)cc1 (centres undefined) | i
CC(C)(C)c1ccc2c(c1)OC(C(=O)N/N=C/c1ccc([N+](=O)[O-])o1)CO2 (centres undefined) | 165
CC(C)OC(=O)c1c(F)c(F)c(N2CCOCC2)c(F)c1F | i
C[C@@H]1CN([C@H](C)CO)S(=O)(=O)c2ccc(C#CC3CCCC3)cc2O[C@H]1CN(C)C | 51.8
CC(C)(C)C1CCC(CN2C(Nc3ccccc3)=NC[C@@H]2Cc2ccccc2)CC1 (some centres undefined) | i
Cc1no[n+]([O-])c1COc1cccc(/C=N/Nc2nncn2N)c1 | i
O=C(Cc1cccc(NC(=O)C2CCN(C(=O)c3ccccc3)CC2)c1)Nc1cccc(C(=O)N2CCCCC2)c1 | i
Cn1cnnc1Sc1ccc(/C=C/C(=O)c2ccc(O)cc2)cc1[N+](=O)[O-] | 58
Cc1cc(C)nc(NC(=S)Nc2ccccc2)n1 | i
CC(=O)Oc1ccc(-c2csnn2)cc1 | i
CC(C)C#Cc1ccc2c(c1)O[C@@H](CN(C)Cc1ccccc1)[C@@H](C)CN([C@@H](C)CO)S2(=O)=O | i
CC(C)NC(=O)NCC[C@@H]1CC[C@H](NS(=O)(=O)c2ccc(-c3ccccc3)cc2)[C@@H](CO)O1 | 65
CCOC(=O)C1=C(CS(=O)(=O)c2ccccc2)NC(=O)NC1c1ccc(O)c(OC)c1 (centres undefined) | i

Screens deposited in PubChem BioAssay by Broad Institute.
